This note sets out measurements from ChEMBL document CHEMBL1250448, “Inhibitor hijacking of Akt activation” (Nat Chem Biol, 2009).

Molecules are shown by their SMILES.

The target in experiment [1] is Casein kinase I isoform gamma-1 (Homo sapiens) (UniProt Q9HCP0). The experiment can be described thus: Inhibition of CSNK1G1 at 1 uM in presence of 10 uM ATP by Select Screen kinase assay relative to untreated control. The gist of the method: (§1)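 Single-point screen at 1 μM against a panel of 220 purified kinases, run by Invitrogen staff as a SelectScreen profiling service. Read-out is percent inhibition of kinase activity.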

In experiment [2] the target is T1, Ephrin type-A receptor 8 (Homo sapiens) (UniProt P29322).
T1 sequence (whole entry): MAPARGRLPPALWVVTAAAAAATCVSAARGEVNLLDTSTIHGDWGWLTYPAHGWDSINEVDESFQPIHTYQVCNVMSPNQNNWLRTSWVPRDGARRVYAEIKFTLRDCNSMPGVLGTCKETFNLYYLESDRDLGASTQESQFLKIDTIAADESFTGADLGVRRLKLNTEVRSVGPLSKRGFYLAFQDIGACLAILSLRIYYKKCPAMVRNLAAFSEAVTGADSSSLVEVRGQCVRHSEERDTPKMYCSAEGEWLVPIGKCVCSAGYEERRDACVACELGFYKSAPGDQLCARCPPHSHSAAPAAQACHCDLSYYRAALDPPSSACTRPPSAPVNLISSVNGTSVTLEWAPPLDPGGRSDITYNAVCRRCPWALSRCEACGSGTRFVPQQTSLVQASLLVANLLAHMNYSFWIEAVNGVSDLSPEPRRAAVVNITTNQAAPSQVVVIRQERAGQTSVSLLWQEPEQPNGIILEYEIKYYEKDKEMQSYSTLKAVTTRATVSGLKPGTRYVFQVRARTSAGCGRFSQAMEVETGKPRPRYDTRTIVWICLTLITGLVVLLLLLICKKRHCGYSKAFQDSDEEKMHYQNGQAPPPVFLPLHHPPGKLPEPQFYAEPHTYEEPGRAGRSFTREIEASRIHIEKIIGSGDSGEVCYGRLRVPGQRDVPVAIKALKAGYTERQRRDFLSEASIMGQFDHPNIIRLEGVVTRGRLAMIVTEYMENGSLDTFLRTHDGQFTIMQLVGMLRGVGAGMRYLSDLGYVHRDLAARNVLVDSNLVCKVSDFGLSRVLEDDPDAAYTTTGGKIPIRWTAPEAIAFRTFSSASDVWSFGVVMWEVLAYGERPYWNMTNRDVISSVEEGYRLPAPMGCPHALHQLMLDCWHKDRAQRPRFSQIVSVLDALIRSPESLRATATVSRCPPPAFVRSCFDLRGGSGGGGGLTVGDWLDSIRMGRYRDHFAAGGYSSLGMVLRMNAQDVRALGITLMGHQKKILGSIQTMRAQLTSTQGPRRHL
The experiment can be described thus: Inhibition of EPHA8 at 1 uM in presence of 10 uM ATP by Select Screen kinase assay relative to untreated control. The essentials:
as §1

Experiment [3] relates to Platelet-derived growth factor receptor alpha (Homo sapiens), P16234 [D842V]. The experiment can be described thus: Inhibition of PDGFRalpha D842V mutant at 1 uM in presence of 10 uM ATP by Select Screen kinase assay relative to untreated control. The gist of the method:
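Commercial SelectScreen profiling panel of 220 purified kinases. Each kinase was tested at a single inhibitor concentration of 1 μM, and activity was expressed as percent inhibition.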

Experiment [4] concerns the target Aurora kinase C (Homo sapiens) (UniProt Q9UQB9). The experiment can be described thus: Inhibition of AURKC at 1 uM in presence of 10 uM ATP by Select Screen kinase assay relative to untreated control.
In experiment [5] the target is T2, Ephrin type-B receptor 2 (Homo sapiens) (UniProt P29323).
T2 sequence (whole entry): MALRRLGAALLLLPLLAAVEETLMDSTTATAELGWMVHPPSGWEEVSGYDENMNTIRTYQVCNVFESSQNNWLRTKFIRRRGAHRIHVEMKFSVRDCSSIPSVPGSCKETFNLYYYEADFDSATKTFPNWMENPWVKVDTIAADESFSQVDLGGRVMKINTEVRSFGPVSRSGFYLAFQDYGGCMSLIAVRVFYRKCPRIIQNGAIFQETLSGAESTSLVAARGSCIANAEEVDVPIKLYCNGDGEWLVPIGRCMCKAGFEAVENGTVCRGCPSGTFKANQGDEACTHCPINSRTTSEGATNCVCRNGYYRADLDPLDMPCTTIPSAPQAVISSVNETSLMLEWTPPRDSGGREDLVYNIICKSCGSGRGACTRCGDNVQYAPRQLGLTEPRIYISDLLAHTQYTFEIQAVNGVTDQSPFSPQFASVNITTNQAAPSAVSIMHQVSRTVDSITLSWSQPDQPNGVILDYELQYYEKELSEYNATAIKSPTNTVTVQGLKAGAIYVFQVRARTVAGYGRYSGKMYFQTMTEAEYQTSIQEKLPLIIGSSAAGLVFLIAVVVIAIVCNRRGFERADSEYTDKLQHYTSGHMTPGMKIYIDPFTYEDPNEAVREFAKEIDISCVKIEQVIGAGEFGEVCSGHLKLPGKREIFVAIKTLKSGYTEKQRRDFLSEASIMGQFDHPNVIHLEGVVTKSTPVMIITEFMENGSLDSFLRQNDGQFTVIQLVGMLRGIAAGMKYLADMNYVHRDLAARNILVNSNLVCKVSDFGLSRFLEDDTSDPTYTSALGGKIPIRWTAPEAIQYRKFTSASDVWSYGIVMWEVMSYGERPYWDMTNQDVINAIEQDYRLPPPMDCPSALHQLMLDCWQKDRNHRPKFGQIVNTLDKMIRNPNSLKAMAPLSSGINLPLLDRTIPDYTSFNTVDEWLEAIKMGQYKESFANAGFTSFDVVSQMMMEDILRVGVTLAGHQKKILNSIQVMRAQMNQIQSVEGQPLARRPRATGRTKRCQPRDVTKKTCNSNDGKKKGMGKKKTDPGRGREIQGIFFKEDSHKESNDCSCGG
The experiment can be described thus: Inhibition of EPHB2 at 1 uM in presence of 10 uM ATP by Select Screen kinase assay relative to untreated control. The gist of the method:
as §1

Chain of Platelet-derived growth factor receptor alpha (Homo sapiens), P16234 [D842V] (P16234 whole entry D842V): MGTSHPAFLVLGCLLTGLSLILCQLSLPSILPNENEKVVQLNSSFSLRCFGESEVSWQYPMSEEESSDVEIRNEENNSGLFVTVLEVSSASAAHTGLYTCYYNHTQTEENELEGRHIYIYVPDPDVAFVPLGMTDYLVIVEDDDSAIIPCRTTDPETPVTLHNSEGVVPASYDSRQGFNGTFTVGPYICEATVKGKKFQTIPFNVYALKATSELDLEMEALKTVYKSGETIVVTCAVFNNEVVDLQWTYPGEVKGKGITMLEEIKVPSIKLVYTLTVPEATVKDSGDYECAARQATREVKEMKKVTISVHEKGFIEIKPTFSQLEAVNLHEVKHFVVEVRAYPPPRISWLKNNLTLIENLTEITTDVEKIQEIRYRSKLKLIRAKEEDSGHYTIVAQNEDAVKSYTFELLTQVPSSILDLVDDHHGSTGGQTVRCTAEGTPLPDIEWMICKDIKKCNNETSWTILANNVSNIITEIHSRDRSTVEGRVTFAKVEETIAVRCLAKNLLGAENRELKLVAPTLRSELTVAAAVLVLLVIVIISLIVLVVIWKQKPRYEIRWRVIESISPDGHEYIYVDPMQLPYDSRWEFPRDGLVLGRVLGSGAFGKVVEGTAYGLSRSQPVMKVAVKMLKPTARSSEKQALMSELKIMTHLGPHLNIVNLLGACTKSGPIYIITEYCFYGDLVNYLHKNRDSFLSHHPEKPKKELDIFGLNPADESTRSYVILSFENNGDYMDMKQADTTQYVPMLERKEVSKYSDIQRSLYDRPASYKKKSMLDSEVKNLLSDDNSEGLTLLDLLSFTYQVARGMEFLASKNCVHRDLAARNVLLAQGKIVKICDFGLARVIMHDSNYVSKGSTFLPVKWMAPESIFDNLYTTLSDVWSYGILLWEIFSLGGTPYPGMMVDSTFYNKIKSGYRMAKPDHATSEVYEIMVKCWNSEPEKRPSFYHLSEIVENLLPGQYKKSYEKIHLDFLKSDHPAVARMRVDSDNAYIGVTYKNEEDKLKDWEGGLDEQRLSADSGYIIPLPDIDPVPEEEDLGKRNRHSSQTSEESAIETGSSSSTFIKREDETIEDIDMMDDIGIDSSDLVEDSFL
Chain of Casein kinase I isoform gamma-1 (Homo sapiens) (Q9HCP0 whole entry, looked up, canonical isoform): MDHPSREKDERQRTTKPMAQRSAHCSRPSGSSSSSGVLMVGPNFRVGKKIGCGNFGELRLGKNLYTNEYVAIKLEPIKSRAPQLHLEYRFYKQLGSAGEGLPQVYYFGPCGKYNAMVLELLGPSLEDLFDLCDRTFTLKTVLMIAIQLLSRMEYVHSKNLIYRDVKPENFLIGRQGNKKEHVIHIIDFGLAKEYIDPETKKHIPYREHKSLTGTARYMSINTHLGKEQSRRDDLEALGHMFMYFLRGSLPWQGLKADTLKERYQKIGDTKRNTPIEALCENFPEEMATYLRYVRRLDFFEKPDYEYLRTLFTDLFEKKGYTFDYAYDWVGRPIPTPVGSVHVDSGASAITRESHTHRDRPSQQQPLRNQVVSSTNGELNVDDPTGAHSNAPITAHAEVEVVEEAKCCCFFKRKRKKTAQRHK
Chain of Aurora kinase C (Homo sapiens) (Q9UQB9 whole entry, looked up): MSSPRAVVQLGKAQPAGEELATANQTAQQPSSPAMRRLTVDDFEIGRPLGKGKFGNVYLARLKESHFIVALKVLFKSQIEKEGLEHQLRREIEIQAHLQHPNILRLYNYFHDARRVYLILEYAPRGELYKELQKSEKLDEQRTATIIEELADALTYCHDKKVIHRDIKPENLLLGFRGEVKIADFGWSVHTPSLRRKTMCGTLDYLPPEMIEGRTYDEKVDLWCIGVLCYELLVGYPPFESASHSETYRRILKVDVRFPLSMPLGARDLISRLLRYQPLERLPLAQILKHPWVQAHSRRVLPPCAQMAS

In the case of `COc1ccccc1N1CCN(c2ncnc3[nH]nc(Br)c23)CC1`, the inhibition (commonly the change of the read-out against control, counted positive when it falls) turned out to be 11% in experiment [1]; 16% in experiment [2]; 2% in experiment [3]; 16% in experiment [4]; 7% in experiment [5].

Take `O=C(NCCCNc1nc(Nc2cccc(NC(=O)N3CCCC3)c2)ncc1I)c1cccs1`: the inhibition in experiment [1] worked out at 10%; in experiment [2], 16%; in experiment [3] it was 106%; in experiment [4], 96%; in experiment [5], 7%.

`Cc1n[nH]c2ccc(-c3cncc(OC[C@@H](N)Cc4c[nH]c5ccccc45)c3)cc12`: the inhibition in experiment [1] worked out at 62%; in experiment [2], 3%; in experiment [3], 11%; in experiment [4], 17%; in experiment [5], 1%.
